Results: ChEMBL document CHEMBL1138356, “Design and synthesis of human immunodeficiency virus entry inhibitors: sulfonamide as an isostere for the alpha-ketoamide group” (J Med Chem, 2007)

Experiments:
[1] = test system: Human immunodeficiency virus; experiment: Antiviral activity against HIV 584.000058 by viral replication assay; type: functional, organism-based; conditions: Human immunodeficiency virus 1
[2] = test system: Human immunodeficiency virus; experiment: Antiviral activity against HIV 584.000030 by viral replication assay; type: functional, organism-based; conditions: Human immunodeficiency virus 1
[3] = test system: Human immunodeficiency virus; experiment: Antiviral activity against HIV 584.000039 by viral replication assay; type: functional, organism-based; conditions: Human immunodeficiency virus 1
[4] = test system: Human immunodeficiency virus; experiment: Antiviral activity against HIV 208.000923 by viral replication assay; type: functional, organism-based; conditions: Human immunodeficiency virus 1
[5] = test system: Human immunodeficiency virus; experiment: Antiviral activity against HIV 584.000220 by viral replication assay; type: functional, organism-based; conditions: Human immunodeficiency virus 1
[6] = test system: Human immunodeficiency virus; experiment: Antiviral activity against HIV 589.000049 by viral replication assay; type: functional, organism-based; conditions: Human immunodeficiency virus 1
[7] = test system: Human immunodeficiency virus; experiment: Antiviral activity against HIV 589.000821 by viral replication assay; type: functional, organism-based; conditions: Human immunodeficiency virus 1
[8] = test system: Human immunodeficiency virus; experiment: Antiviral activity against HIV 584.000016 by viral replication assay; conditions: Human immunodeficiency virus 1
[9] = test system: Human immunodeficiency virus; experiment: Antiviral activity against HIV 584.000241 by viral replication assay; type: functional, organism-based; conditions: Human immunodeficiency virus 1
[10] = test system: Human immunodeficiency virus 1; experiment: Antiviral activity against HIV1 pseudovirus in U87 cells expressing CD4 and CCR5 after 72 hrs by M33 pseudotyped assay; type: functional, organism-based, U-87MG ATCC; conditions: Human immunodeficiency virus 1, U-87 MG
Outline: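 M33 pseudotyped viral attachment assay giving IC50 values. Specificity for HIV was judged by counter-screening against AMLV-pseudotyped virus at concentrations above 100× the M33 IC50.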

[11] = test system: Human immunodeficiency virus; experiment: Antiviral activity against HIV 589.000033 by viral replication assay; type: functional, organism-based; conditions: Human immunodeficiency virus 1
[12] = test system: Human immunodeficiency virus; experiment: Antiviral activity against HIV 584.000088 by viral replication assay; type: functional, organism-based; conditions: Human immunodeficiency virus 1
[13] = test system: Human immunodeficiency virus; experiment: Antiviral activity against HIV 584.000063P1B by viral replication assay; type: functional, organism-based; conditions: Human immunodeficiency virus 1
[14] = Cytotoxicity against human U87 cells expressing CD4 and CXCR4; type: cell-based, U-87MG ATCC

IC50 [1] [µM]	IC50 [2] [µM]	IC50 [3] [µM]	IC50 [4] [µM]	IC50 [5] [µM]	IC50 [6] [µM]	IC50 [7] [µM]	IC50 [8] [µM]	IC50 [9] [µM]	IC50 [10] [µM]	IC50 [11] [µM]	IC50 [12] [µM]	IC50 [13] [µM]	Structure (SMILES)	CC50 [14] [µM]
0.058	0.031	0.4	1.4	0.004	0.006	2.8	0.04	0.118	0.008	0.028	0.014	0.037	COc1ccnc2[nH]cc(C(=O)C(=O)N3CCN(C(=O)c4ccccc4)C[C@H]3C)c12	> 40
1.4	0.267	1.8	0.465	0.002	0.046	0.33	0.513	0.008	0.054	0.492	0.116	0.46	CC1CN(C(=O)c2ccccc2)CCN1S(=O)(=O)c1c[nH]c2c(-n3ccnn3)nccc12 (racemic)	> 40
